Source: PubChem
The list is not random: actives were taken first. Their share in the collection is about 2.6%.
Granule exo inh = lytic granule exocytosis inhibition; TALL-104 LAMP-1 surface exposure, flow cytometry; cells stimulated with thapsigargin and PMA; inhibition, % at 10 µM; actives 0.66% (n = 360,000);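 active = inhibition above about 55%, limit read from the data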
T cell HTS = T cell immune modulation candidate. 2C CD8+ T cell-vesicle binding, flow cytometry; stronger effect = lower value. response (vesicle binding), % at 7 µM. actives 0.068% (n = 330,000);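 active = response, share of CD8 T cells binding vesicles, and their 90th percentile fluorescence all below set limits, cut at about 80% in these data, passing the limit was not always enough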;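 also: values below 100% mean blocked vesicle binding to the CD8+ T cells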
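Benchmarks: naked versus QL9-loaded vesicles / Assay system: purified 2C TCR transgenic mouse naive CD8+ T cells / Technique: high-throughput flow cytometry with anti-B7-1 and anti-CD8 staining / Timing: Cell–vesicle co-incubation 1.5 h at 37 °C, staining 20 min on ice / Read-out: percent CD8+ FL2 mean versus row control / Probe or stimulus: QL9-loaded Drosophila micro-vesicles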
MC4R antagonist = human MC4R antagonism in cAMP assay | P32245 | MC4R-expressing cells, MTII-stimulated cAMP, LANCE TR-FRET | inhibition, % at 6.5 µM | actives 0.48% (n = 360,000) | AID 540295;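 active = inhibition above its plate's cutoff, the mean of tested wells on that plate plus 3 SD, cut at about 29% in these data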;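 also: 0% = Melanotan II alone and 100% = Melanotan II plus saturating MCL0020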
Target sequence (P32245 whole entry, looked up): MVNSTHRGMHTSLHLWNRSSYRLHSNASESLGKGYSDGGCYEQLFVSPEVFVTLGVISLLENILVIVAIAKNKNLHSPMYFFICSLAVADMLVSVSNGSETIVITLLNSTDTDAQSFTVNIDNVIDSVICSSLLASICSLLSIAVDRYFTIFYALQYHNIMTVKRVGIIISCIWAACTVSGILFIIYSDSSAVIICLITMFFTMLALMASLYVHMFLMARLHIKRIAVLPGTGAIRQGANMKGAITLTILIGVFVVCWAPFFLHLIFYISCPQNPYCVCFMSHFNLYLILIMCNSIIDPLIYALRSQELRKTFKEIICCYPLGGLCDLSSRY
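Material – human MC4R-expressing U2OS cells · Repeats – no replicates · Detection – TR-FRET with Eu-cAMP and labeled anti-cAMP, 671 nm · Times – compound 30 min, challenge 1 h, detection 1 h · Compound – single nominal compound dose of 6.5 µM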
MC4R barr agon = agonists of human melanocortin 4 receptor (MC4R) beta-arrestin; P32245; U2OS MC4R beta-arrestin complementation, luminescence; percent of melanotan II response, DMSO zero; activation, % at 8.9 µM; actives 0.98% (n = 360,000); AID 540308;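 active = activation above a per-plate cutoff, the mean activation of sample wells on that plate plus 3 SD, cut at about 8% in these data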
EP2 antag = blocks the human prostaglandin E2 receptor EP2; P43116; actives 0.52% (n = 260,000); C6 glioma cells expressing human EP2, cAMP TR-FRET; cells stimulated with saturating PGE2; AID 1422; inhibition, % at 25 µM;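 active = percent inhibition above 40 after rounding to a whole number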;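 also: rat C6 glioma host cells with rolipram phosphodiesterase inhibitor present; the protocol text gives 20 µM as final concentration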
Target sequence (P43116 whole entry, looked up): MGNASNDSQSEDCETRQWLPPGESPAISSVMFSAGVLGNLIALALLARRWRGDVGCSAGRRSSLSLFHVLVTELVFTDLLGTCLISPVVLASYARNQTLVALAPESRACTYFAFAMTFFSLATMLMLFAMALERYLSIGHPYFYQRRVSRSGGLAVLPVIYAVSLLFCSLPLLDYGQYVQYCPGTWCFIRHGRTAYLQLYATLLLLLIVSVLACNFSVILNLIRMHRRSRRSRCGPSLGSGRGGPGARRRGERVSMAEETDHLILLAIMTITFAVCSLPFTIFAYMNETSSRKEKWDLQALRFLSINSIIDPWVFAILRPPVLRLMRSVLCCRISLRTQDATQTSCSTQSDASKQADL
EP2 mod = modulators of human EP2 prostaglandin E2 receptor; P43116; EP2-expressing cells, cAMP HTRF FRET, PGE2 co-stimulation; induction, % at 25 µM; actives 0.83% (n = 260,000); AID 940;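 active = compounds whose cAMP rise, as percent of the full-agonist control response, exceeds 60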;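 also: rat C6 glioma line stably carrying human EP2 under a CMV promoter; the protocol text gives 20 µM as final concentration; 100% = response of wells given 1 µM PGE2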
MC4R barr ag = human MC4R beta-arrestin agonism confirmation | actives 31% (n = 2,400) | activation, % at 8.9 µM | shares compounds with MC4R barr agon | U2OS MC4R beta-arrestin recruitment, luminescence; scaled DMSO 0%, Melanotan II 100%;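 active = mean activation across replicates above the hit cutoff set in the earlier primary screen, cut at about 8% in these data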
MOR-DOR barr ag = counter-screen for MC4R agonists: agonists of mu-delta opioid heterodimer | shares compounds with MC4R barr agon | U2OS PathHunter beta-arrestin, beta-gal luminescence; percent of deltorphin B response, DMSO zero | activation, % at 9.2 µM | actives 5.8% (n = 2,400);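 active = mean activation across replicates exceeds the hit threshold derived in the earlier primary screen, cut at about 18% in these data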;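 also: 100% = deltorphin B at 0.9 µM final and 0% = DMSO alone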
* = called active by the depositor; i = inactive; ? = inconclusive; . = no result given.

SMILES	Granule exo inh	T cell HTS	MC4R antagonist	MC4R barr agon	EP2 antag	EP2 mod	MC4R barr ag	MOR-DOR barr ag
Cc1cccc(OCC(=O)Nc2ccc(C(=O)c3ccc(C(=O)O)cc3)cc2)c1	-4	137	-5	0	6	-61	.	.
O=C(COc1cc(Cl)c(Cl)cc1Cl)Nc1cccc(O)c1	1	151	23	20*	5	-1	7	9
COCC(=O)NCc1nc2ccccc2[nH]1	1	260	15	-1	16	15	.	.
CCOc1ccc(-c2nnn(CC(=O)Nc3cc(OC)cc(OC)c3)n2)cc1OCC	2	286	-2	11*	6	13	4	7
Cc1noc(C)c1COc1cccc(C(=O)OCC(=O)NC(=O)c2ccc(OC(F)F)cc2)c1	-4	279	6	25*	5	-3	6	4
O=C(O)CNC(=O)C1CCCN1C(=O)CNC(=O)OCc1ccccc1 (stereo not drawn)	-6	101	8	2	.	.	.	.
Clc1ccc(Cn2cc(/C=N/n3cnnc3)c3ccccc32)cc1	-2	327	12	6	12	37	.	.
CCOc1ncccc1C(=O)Nc1cccc(-c2nc3cccnc3s2)c1	3	82	-6	17*	7	60	8	3
CCN(CC)c1ccc(C(=O)Nc2ccccc2)cc1[N+](=O)[O-]	-3	219	9	1	8	-48	.	.
Cc1ccc(OCC(=O)Nc2ccc(NC(=O)c3ccco3)cc2)c(C)c1	27	373	8	18*	.	.	1	6
Cc1cc(C)nc(Sc2ccc(/C=C(\C#N)C(N)=O)o2)n1	1	101	-5	-2	12	-16	.	.
S=c1[nH]c(-c2ccc(Br)cc2)cn1CCc1ccccc1	-2	417	4	19*	4	-13	-1	5
C=CCn1c(=O)c(C(=O)NCCN(CC)CC)c(O)c2ccccc21	-11	281	2	1	6	-4	.	.
COCCCN(C(=O)CCOc1ccccc1C)c1c(N)n(Cc2ccccc2)c(=O)[nH]c1=O	1	284	4	0	.	.	.	.
CCOc1ccc(-c2nnc(N3CCCCC3)c3ccccc23)cc1	-2	316	4	-2	7	11	.	.
CCOC(=O)c1cc(-c2ccccc2)sc1NC(=O)CSc1nncs1	9	416	5	-2	6	13	.	.
NC(Cc1ccc(C(F)(F)F)cc1)c1csc(Nc2ccc(C(=O)c3ccccc3)cc2)n1 (stereo not drawn)	28	.	7	13*	.	.	14*	14
CCN(Cc1ccccc1)S(=O)(=O)c1ccc(S(=O)(=O)N(Cc2ccccn2)Cc2ccco2)cc1	1	281	-2	13*	7	-2	4	3
Cc1ccc(NC(=O)CCC(=O)OCC(=O)c2ccc(Oc3ccc([N+](=O)[O-])cc3)cc2)cc1	1	459	-3	26*	1	-43	-1	6
COc1ccc(Cn2c(SCc3cc(C)ccc3C)nc3cc(OC)c(OC)cc3c2=N)cc1	42	338	10	21*	6	31	7	20*
O=C(CN(CCc1ccccc1)S(=O)(=O)c1ccc(Cl)cc1)N/N=C/c1ccc2c(c1)OCO2	12	600	7	25*	5	30	7	5
Cc1onc(-c2c(Cl)cccc2Cl)c1C(=O)Nc1ccc2c(c1)OCCO2	-3	324	8	-1	6	-5	.	.
CNC(=O)CSc1ncnc2c1cnn2-c1ccccc1	-4	486	4	0	12	-18	.	.
CC(C)n1c(N2CCN(C(=O)N3CCCCC3)CC2)nc2ccccc21	-5	253	7	-1	4	-8	.	.
COc1ccc(C(=O)CC(C#N)c2ccc3c(c2)OCO3)cc1OC (stereo not drawn)	0	.	2	-1	.	.	.	.
SMILES	Granule exo inh	T cell HTS	MC4R antagonist	MC4R barr agon	EP2 antag	EP2 mod	MC4R barr ag	MOR-DOR barr ag
CCOC(=O)c1cc(-c2ccccc2)sc1NC(=O)CSc1nnc(N)s1	10	104	23	11*	3	-1	3	7
O=C(NCc1nc(-c2ccc(C(F)(F)F)cc2)no1)Nc1ccc(OC(F)(F)F)cc1	20	169	3	11*	5	-11	5	2
CCCCN(C)Cc1c(C)[nH]c2c(ccc3ccccc32)c1=O	3	.	14	1	.	.	.	.
O=C(COC(=O)/C=C/c1ccccc1Cl)NCCc1ccc(Cl)cc1Cl	-7	188	17	9.9*	3	-4	1	3
COc1ccc(Cl)cc1-c1cc(C(=O)Nc2ccc(F)cc2)[nH]n1	-6	.	2	16*	.	.	0	9
COC(=O)c1c(NC(=O)C(C)(C)C)sc2c1CCN(Cc1ccccc1)C2	1	978	-9	11*	.	.	6	5
O=C(CSC1=Nc2ccccc2C2CC=NN12)Nc1ccc(F)cc1Cl (stereo not drawn)	9	175	-16	26*	5	9	0	4
Cc1nn(Cc2c(F)c(F)c(F)c(F)c2F)c(C)c1NC(=O)c1cccc(COc2ccccc2Cl)c1	0	278	9	17*	13	-1	6	3
C=CCn1c(SCC(=O)Nc2ccc(C(=O)OC(C)C)cc2)nnc1-c1cccs1	1	216	17	23*	22	3	1	2
Cc1cc(Cl)cc2sc(NC(=O)c3ccco3)nc12	-1	627	8	11*	.	.	0	3
COc1ccc(NC(=O)Nc2nc(C(N)Cc3ccc(C(F)(F)F)cc3)cs2)cc1 (stereo not drawn)	-11	.	4	33*	.	.	28*	18
COc1cc2nc(Nc3ccc(C)c(C)c3)nc(N)c2cc1OC	?	416	3	0	.	.	.	.
Cc1ccc(NC(=O)CSC2=Nc3ccccc3C3CC=NN23)c(C)c1 (stereo not drawn)	3	i	-3	-2	8	18	.	.
COC(=O)c1ccccc1NC(=O)COC(=O)/C=C/c1cccs1	5	304	4	20*	.	.	4	2
Cc1ccc(-c2nn(-c3ccccc3)cc2CO)cc1	-4	290	1	1	.	.	.	.
COc1ccccc1CNC(=O)Nc1nc(C(N)Cc2ccc(Cl)cc2)cs1 (stereo not drawn)	-6	.	6	25*	.	.	40*	23*
CC1(C)CC(=O)C=C(c2ccc3ccccc3c2)C1	-3	431	2	1	.	.	.	.
CCOC(=O)C1CCCN(CC(O)COCc2ccccc2OC)C1 (stereo not drawn)	8	204	12	-2	.	.	.	.
Cc1cc(F)cc(-c2cc(C(=O)NCc3cccc(Cl)c3)[nH]n2)c1	-16	.	19	13*	.	.	2	7
